Activity calls are given as the source filed them. No cut-off for these calls is given here.
What was measured:
[1] = target: N-lysine methyltransferase SMYD2 (Homo sapiens) (UniProt Q9NRG4); test: Inhibition of Smyd2 KMT activity in human HEK 293T cells co-transfected with Flag-STAT3 and HA-Smyd2b assessed as decrease in Stat3 phosphorylation at 15 to 25 uM for 6 hrs by Co-IP assay; assay type: cell-based; details: dose 15-25 µM
Method in brief: (§1)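 HEK 293T cells were co-transfected with Flag-Stat3 and HA-Smyd2b. Compound was added at 15 or 25 µM for 6 h, or at 2.5 or 5 µM for 28 h, before harvest at 48 h post-transfection. Lysates were made in denaturing buffer with 1% SDS at 100°C for 20 min, then diluted to 0.1% SDS. Stat3 was immunoprecipitated with anti-Flag beads for 4 h. Blots were probed for methyl-lysine and P-Stat3, normalized to Flag-Stat3. n=3.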

Cardiac Muscle Cell [2] = test: In vivo inhibition of Smyd2 KMT activity in grl5nt-/- mutant Zebrafish assessed as decrease in p-STAT3 level cardiomyocyte at 10 uM by immunostaining analysis; assay type: functional, cell-based; details: Danio rerio
Method in brief: (§2)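 grl5nt−/− zebrafish underwent ventricular resection and were bath-treated in aquarium water from 6 to 7 dpa, with 0.5‰ DMSO as vehicle. Cryosections at 7 dpa were double-immunostained for P-Stat3 and Mef2. CMs with nuclear or perinuclear cytosolic P-Stat3 were counted in the injury border zone. n=4-6 fish; mean±s.e.m.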

[3] = target: N-lysine methyltransferase SMYD2 (Homo sapiens) (UniProt Q9NRG4); test: Inhibition of Smyd2 KMT activity in human HEK 293T cells co-transfected with Flag-STAT3 and HA-Smyd2b assessed as decrease in Stat3 methylation at 15 to 25 uM for 6 hrs by Co-IP assay; assay type: cell-based; details: dose 15-25 µM; method in brief: as §1
Cardiac Muscle Cell [4] = test: In vivo inhibition of Smyd2 KMT activity in grl5nt-/- mutant Zebrafish assessed as decrease in cardiomyocyte proliferation at 10 uM by immunostaining analysis; assay type: functional, cell-based; details: Danio rerio
Method in brief: (§3)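 Adult zebrafish (WT siblings or grl5nt−/− mutants) underwent ventricular apex resection. Bath treatment in aquarium water ran from 6 to 7 dpa, with 0.5‰ DMSO as the vehicle control. Hearts were fixed at 7 dpa in 4% PFA and cut as 10 µm cryosections. Sections were given antigen retrieval at 98°C for 20 min, then stained for PCNA and Mef2. For each heart, 4-6 sections with the largest injury were imaged with a 10× objective. PCNA+Mef2+/Mef2+ cells were counted in a fixed region around the injury, and the section values were averaged per heart. n=5-11 fish.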

[5] = In vivo inhibition of Smyd2 KMT activity in Zebrafish assessed as decrease in cardiomyocyte proliferation at 10 uM by immunostaining analysis relative to control; assay type: functional; details: Danio rerio, Cardiac muscle cell; method in brief: as §3
[6] = In vivo inhibition of Smyd2 KMT activity in Zebrafish assessed as decrease in cardiomyocyte proliferation at 5 uM by immunostaining analysis relative to control; assay type: functional; details: Danio rerio, Cardiac muscle cell; method in brief: as §3
[7] = target: N-lysine methyltransferase SMYD2 (Homo sapiens) (UniProt Q9NRG4); test: Inhibition of Smyd2 KMT activity in human HEK 293T cells co-transfected with Flag-STAT3 and HA-Smyd2b assessed as decrease in Stat3 methylation at 5 to 2.5 uM for 28 hrs by Co-IP assay; assay type: cell-based; details: dose 5-2.5 µM; method in brief: as §1
Cardiac Muscle Cell [8] = test: In vivo inhibition of Smyd2 KMT activity in grl5nt-/- mutant Zebrafish assessed as decrease in p-STAT3 level cardiomyocyte at 5 uM by immunostaining analysis; assay type: functional, cell-based; details: Danio rerio; method in brief: as §2
Cardiac Muscle Cell [9] = test: In vivo inhibition of Smyd2 KMT activity in grl5nt-/- mutant Zebrafish assessed as decrease in cardiomyocyte proliferation at 5 uM by immunostaining analysis; assay type: functional, cell-based; details: Danio rerio; method in brief: as §3
[10] = target: N-lysine methyltransferase SMYD2 (Homo sapiens) (UniProt Q9NRG4); test: Inhibition of Smyd2 KMT activity in human HEK 293T cells co-transfected with Flag-STAT3 and HA-Smyd2b assessed as decrease in Stat3 phosphorylation at 5 to 2.5 uM for 28 hrs by Co-IP assay; assay type: cell-based; details: dose 5-2.5 µM; method in brief: as §1

Chain of N-lysine methyltransferase SMYD2 (Homo sapiens) (Q9NRG4 whole entry): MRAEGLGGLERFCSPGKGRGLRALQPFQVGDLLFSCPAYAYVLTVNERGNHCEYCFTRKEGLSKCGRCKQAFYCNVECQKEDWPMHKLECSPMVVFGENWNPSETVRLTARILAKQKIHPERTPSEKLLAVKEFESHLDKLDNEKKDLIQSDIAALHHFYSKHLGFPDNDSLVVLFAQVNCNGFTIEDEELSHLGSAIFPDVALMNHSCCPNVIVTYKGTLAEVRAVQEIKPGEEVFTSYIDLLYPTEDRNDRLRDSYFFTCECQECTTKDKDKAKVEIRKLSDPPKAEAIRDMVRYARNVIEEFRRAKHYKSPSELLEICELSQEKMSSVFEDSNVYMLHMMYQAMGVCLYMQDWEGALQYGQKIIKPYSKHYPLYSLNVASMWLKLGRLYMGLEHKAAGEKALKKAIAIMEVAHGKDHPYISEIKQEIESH

Structure (SMILES)	inhibition [1]	inhibition (Cardiac Muscle Cell [2])	inhibition [3]	inhibition (Cardiac Muscle Cell [4])	inhibition in vivo at 10 µM [5] [%]	inhibition in vivo at 5 µM [6] [%]	inhibition [7]	inhibition (Cardiac Muscle Cell [8])	inhibition (Cardiac Muscle Cell [9])	inhibition [10]
O=C1COc2c(CCNCCN(C(=O)CCNCCc3ccc(Cl)c(Cl)c3)C3CCCCC3)ccc(O)c2N1	Active	Active	Active	Active	34					
Cc1cn(CCN2CCN(c3ccccc3-c3cc(C#N)cc(C(=O)NCCCN4CCCC4)c3)CC2)c2ccccc12						25	Active	Active	Active	Active

Reference: ChEMBL document CHEMBL5712094, “The Gridlock transcriptional repressor impedes vertebrate heart regeneration by restricting expression of lysine methyltransferase” (2020)
